Published values from different studies.
Protocols differ between the studies behind these lines.
Target: Serine/threonine-protein kinase 38 (STK38, Homo sapiens, UniProt Q15208)

Compound | assay | setting | remaining binding [%]
Cc1cnc(Nc2ccc(C(=O)N3CCC(N4CCCC4)CC3)cc2)nc1-c1cc2ccccc2s1 | binding, competition with immobilised ligand | 1 µM | 79
COc1ccc2c(O[C@@H]3C[C@H]4C(=O)N[C@]5(C(=O)O)CC5/C=C\CCCCC[C@H](NC(=O)OC5CCCC5)C(=O)N4C3)cc(-c3csc(NC(=O)C(C)C)n3)nc2c1C (stereo partly drawn) | cell-free assay, competition with immobilised ligand | 1 µM | 50
COc1cnc(Nc2cccc(S(N)(=O)=O)c2)nc1N1CCN(c2ccccc2)C(=O)C1 | binding, competition with immobilised ligand | 1 µM | 84
CCN1CCN(Cc2ccc(C(=O)Nc3ccc(C)c(Oc4ccc5c(c4)CC(=O)N5)c3)cc2C(F)(F)F)CC1 | binding, competition with immobilised ligand | 1 µM | 100
c1cnn2ncc(-c3ccnc(N4CCC45COC5)n3)c2c1 | binding | 1 µM | 87
Cc1nc(N2CC[C@@H](O)C2)ncc1-c1cc(C(F)(F)F)cc2[nH]ncc12 | binding, competition with immobilised ligand | 1 µM | 95
O=C(NCC1CCOCC1)c1n[nH]cc1NC(=O)c1c(F)cccc1F | binding, competition with immobilised ligand | 1 µM | 84
COc1cnc(Nc2cccc(S(N)(=O)=O)c2)nc1N1CCN(c2ccccc2)CC1 | binding, competition with immobilised ligand | 1 µM | 78
N[C@@H]1CCN(c2nccc(-c3cnn4ncccc34)n2)C1 | binding | 1 µM | 84
Cn1nc(C(F)(F)F)cc1-c1cnc(N2CCc3cc(S(=O)(=O)Nc4c(F)cc(Cl)cc4F)cc(N4CCCC4=O)c32)nc1 | cell-free assay, competition with immobilised ligand | 1 µM | 97
CN(c1nccc(-c2cnn3ncccc23)n1)C1CC1 | binding | 1 µM | 100
C[C@@]1(Cc2ccc(C#N)cc2)C(=O)N(c2cc(Cl)cc(Cl)c2)c2ncc(C(=O)NC3(c4nc(C5CCC5)no4)CC3)n21 | cell-free assay, competition with immobilised ligand | 1 µM | 100
O=C(c1ccc(Nc2nccc(-c3cc4ccccc4s3)n2)cc1)N1CCC(N2CCCC2)CC1 | binding, competition with immobilised ligand | 1 µM | 76
Nc1ncc2c(n1)-c1c([nH]c3ccc(C#CC4CC4)cc13)CCCC2 | binding, competition with immobilised ligand | 1 µM | 87
O=C(c1ccc(Nc2ncc(Cl)c(-c3ccc(Cl)s3)n2)cc1)N1CCC(N2CCCC2)CC1 | binding, competition with immobilised ligand | 1 µM | 67
COc1ccnn2ncc(-c3ccnc(N(C)C)n3)c12 | binding | 1 µM | 100
CCOC(=O)c1cc2cc(-c3cc(C(=O)NCc4ccc(C(=O)O)cc4)nn3C)ccc2[nH]1 | cell-free assay, competition with immobilised ligand | 0.1 µM | 95
C[C@@H]1CCN(c2nccc(-c3cnn4ncccc34)n2)C1 | binding | 1 µM | 72
COc1ccc2cc(OCC3(C(=O)O)CN(C(=O)c4ccc(F)cc4)C3)ccc2c1 | cell-free assay, competition with immobilised ligand | 1 µM | 98
c1cncc(-c2cccc(Nc3nccc(NC4CCCCC4)n3)c2)c1 | binding, competition with immobilised ligand | 10 µM | 89
CN(C)c1ncc(F)c(-c2cnn3ncccc23)n1 | binding | 1 µM | 90
